ChEMBL document CHEMBL4732241, “Synthesis of artemisinin-piperazine-furan ether hybrids and evaluation of in vitro cytotoxic activity” (Eur J Med Chem, 2021)

Columns and labels:
[1] = system: L02; assay: Cytotoxicity against human L02 cells assessed as cell viability after 24 hrs by MTT assay; format: functional, cell-based; conditions: L02, 24 h
Outline: (§1)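 Cells pre-cultured 24 h at 37 C, then exposed for 24 h to compounds at […], with drug-free and DMSO solvent controls. MTT read-out: formazan dissolved in DMSO, absorbance at 568 nm. Inhibition rate taken relative to the negative control. IC50 from triplicate measurements.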

[2] = system: SMMC-7721; assay: Cytotoxicity against human SMMC-7721 cells assessed as cell viability after 24 hrs by MTT assay; format: functional, cell-based; conditions: SMMC-7721, 24 h; outline: as §1
[3] = system: MCF-10A; assay: Cytotoxicity against human MCF-10A cells assessed as cell viability after 48 hrs by MTT assay; format: cell-based
Outline: (§2)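 Cells pre-cultured 24 h at 37 C, then given fresh medium with compound at […] alongside drug-free and DMSO solvent controls. Incubated 48 h at 37 C, then MTT (2 mg/mL in PBS) added for 4 h. Formazan dissolved in DMSO and A568 read. Inhibition rate taken relative to the negative control. IC50 from triplicate measurements.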

[4] = system: SMMC-7721; assay: Induction of apoptosis in human SMMC-7721 cells assessed as late apoptotic cells at 10 ug/ml after 48 hrs annexin V-[…]/PI by flow cytometry (reference value: 2.42 to 3%); format: functional; conditions: dose 10 µg/ml
[5] = system: MCF7; assay: Cytotoxicity against human MCF7 cells assessed as cell viability after 48 hrs by MTT assay; format: functional, cell-based; conditions: MCF7, 48 h; outline: as §2
[6] = system: SMMC-7721; assay: Cytotoxicity against human SMMC-7721 cells assessed as cell viability after 48 hrs in presence of 100 umol/L FeSO4 by MTT assay; format: functional, cell-based; conditions: SMMC-7721, 48 h
[7] = Cytotoxicity against human HCCLM3 cells assessed as cell viability after 48 hrs by MTT assay; format: functional, cell-based; conditions: HCCLM3, 48 h; outline: as §2
[8] = system: MHCC97H; assay: Cytotoxicity against human MHCC97H cells assessed as cell viability after 48 hrs by MTT assay; format: functional, cell-based; outline: as §2
[9] = system: SMMC-7721; assay: Induction of apoptosis in human SMMC-7721 cells assessed as early apoptotic cells at 10 ug/ml after 48 hrs annexin V-[…]/PI by flow cytometry (reference value: 3.3 to 3.16%); format: functional; conditions: dose 10 µg/ml
[10] = system: SMMC-7721; assay: Induction of apoptosis in human SMMC-7721 cells assessed as necrotic cells at 10 ug/ml after 48 hrs annexin V-[…]/PI by flow cytometry (reference value: 0.15 to 0.29%); format: functional; conditions: dose 10 µg/ml
[11] = system: SMMC-7721; assay: Induction of apoptosis in human SMMC-7721 cells assessed as late apoptotic cells at 100 ug/ml after 48 hrs annexin V-[…]/PI by flow cytometry (reference value: 2.42 to 3%); format: functional; conditions: dose 100 µg/ml
[12] = system: SMMC-7721; assay: Induction of apoptosis in human SMMC-7721 cells assessed as necrotic cells at 0.1 ug/ml after 48 hrs annexin V-[…]/PI by flow cytometry (reference value: 0.15 to 0.29%); format: functional; conditions: dose 0.1 µg/ml
[13] = system: SMMC-7721; assay: Induction of apoptosis in human SMMC-7721 cells assessed as early apoptotic cells at 0.1 ug/ml after 48 hrs annexin V-[…]/PI by flow cytometry (reference value: 3.3 to 3.16%); format: functional; conditions: dose 0.1 µg/ml
[14] = system: SMMC-7721; assay: Induction of apoptosis in human SMMC-7721 cells assessed as viable cells at 10 ug/ml after 48 hrs annexin V-[…]/PI by flow cytometry (reference value: 93.54 to 94.31%); format: functional; conditions: read-out: Activity
[15] = system: HCT-116; assay: Cytotoxicity against human HCT-116 cells assessed as cell viability after 48 hrs by MTT assay; format: functional, cell-based; conditions: HCT-116, 48 h; outline: as §2
[16] = system: CCD-18Co; assay: Cytotoxicity against human CCD-18C0 cells assessed as cell viability after 48 hrs by MTT assay; format: functional, cell-based; outline: as §2
[17] = system: SMMC-7721; assay: Cytotoxicity against human SMMC-7721 cells assessed as cell viability after 48 hrs by MTT assay; format: functional, cell-based; conditions: SMMC-7721, 48 h; outline: as §2
[18] = system: SMMC-7721; assay: Induction of apoptosis in human SMMC-7721 cells assessed as late apoptotic cells at 0.1 ug/ml after 48 hrs annexin V-[…]/PI by flow cytometry (reference value: 2.42 to 3%); format: functional; conditions: dose 0.1 µg/ml
[19] = system: Huh-7; assay: Cytotoxicity against human HUH-7 cells assessed as cell viability after 48 hrs by MTT assay; format: functional, cell-based; conditions: Huh-7, 48 h; outline: as §2
[20] = system: SMMC-7721; assay: Induction of apoptosis in human SMMC-7721 cells assessed as early apoptotic cells at 100 ug/ml after 48 hrs annexin V-[…]/PI by flow cytometry (reference value: 3.3 to 3.16%); format: functional; conditions: dose 100 µg/ml
[21] = system: SMMC-7721; assay: Induction of apoptosis in human SMMC-7721 cells assessed as viable cells at 100 ug/ml after 48 hrs annexin V-[…]/PI by flow cytometry (reference value: 93.54 to 94.31%); format: functional; conditions: read-out: Activity
[22] = system: SMMC-7721; assay: Induction of apoptosis in human SMMC-7721 cells assessed as necrotic cells at 100 ug/ml after 48 hrs annexin V-[…]/PI by flow cytometry (reference value: 0.15 to 0.29%); format: functional; conditions: dose 100 µg/ml
[23] = system: SMMC-7721; assay: Induction of apoptosis in human SMMC-7721 cells assessed as viable cells at 0.1 ug/ml after 48 hrs annexin V-[…]/PI by flow cytometry (reference value: 93.54 to 94.31%); format: functional; conditions: read-out: Activity

`CC(C)[C@H]1CC[C@H](C)C[C@@H]1O[C@H]1OC(=O)C(Cl)=C1N1CCN([C@@H]2O[C@@H]3O[C@@]4(C)CC[C@H]5[C@H](C)CC[C@@H]([C@H]2C)[C@@]35OO4)CC1` gave an IC50 [1] of 0.64 µM and an IC50 [2] of 0.52 µM.
Work on `COC1OC(=O)C(Br)=C1N1CCN([C@@H]2O[C@@H]3O[C@@]4(C)CC[C@H]5[C@H](C)CC[C@@H]([C@H]2C)[C@@]35OO4)CC1` (stereo partly drawn) yielded an IC50 [1] of 0.26 µM and an IC50 [2] of 0.29 µM.
`C[C@H]1[C@H](N2CCN(C3=C(Cl)C(=O)OC3O[C@H]3CC4CCC3(C)C4(C)C)CC2)O[C@@H]2O[C@@]3(C)CC[C@H]4[C@H](C)CC[C@@H]1[C@@]24OO3` (stereo partly drawn) gave an IC50 [1] of 0.46 µM and an IC50 [2] of 0.57 µM.
Work on `COC1OC(=O)C(Cl)=C1N1CCN([C@@H]2O[C@@H]3O[C@@]4(C)CC[C@H]5[C@H](C)CC[C@@H]([C@H]2C)[C@@]35OO4)CC1` (stereo partly drawn) yielded an IC50 [3] of 0.22 µM, an Activity [4] of 6.06% and an IC50 [5] of 0.08 µM. The IC50 [6] was 0.1 µM, the IC50 [7] was 0.1 µM and the IC50 [8] was 0.1 µM. The Activity [9] was 8.77%, the Activity [10] was 0.49% and the Activity [11] was 14.42%. The IC50 [1] was 0.32 µM, the Activity [12] was 0.14% and the Activity [13] was 4.26%. The viability at 10 µg/mL [14] was 82.1%, the IC50 [15] was 0.1 µM and the IC50 [16] was 0.1 µM. It also gave an IC50 [17] of 0.11 µM, an Activity [18] of 3.21% and an IC50 [19] of 0.16 µM. For the same compound, the Activity [20] was 20.35%, the IC50 [2] was 0.26 µM and the viability at 100 µg/mL [21] was 60.3%. It also gave an Activity [22] of 0.73% and a viability at 0.1 µg/mL [23] of 88.6%.
In the case of `C[C@H]1[C@H](N2CCN(C3=C(Br)C(=O)O[C@@H]3O[C@H]3CC4CCC3(C)C4(C)C)CC2)O[C@@H]2O[C@@]3(C)CC[C@H]4[C@H](C)CC[C@@H]1[C@@]24OO3`, the IC50 [1] is reported as 0.48 µM and the IC50 [2] is reported as 0.48 µM.
`CC(C)[C@H]1CC[C@H](C)C[C@@H]1O[C@H]1OC(=O)C(Br)=C1N1CCN([C@@H]2O[C@@H]3O[C@@]4(C)CC[C@H]5[C@H](C)CC[C@@H]([C@H]2C)[C@@]35OO4)CC1` gave an IC50 [1] of 0.36 µM and an IC50 [2] of 0.39 µM.
Work on `CCOC1OC(=O)C(Cl)=C1N1CCN([C@@H]2O[C@@H]3O[C@@]4(C)CC[C@H]5[C@H](C)CC[C@@H]([C@H]2C)[C@@]35OO4)CC1` (stereo partly drawn) yielded an IC50 [1] greater than 0.7 µM and an IC50 [2] of 0.56 µM.
Work on `CCOC1OC(=O)C(Br)=C1N1CCN([C@@H]2O[C@@H]3O[C@@]4(C)CC[C@H]5[C@H](C)CC[C@@H]([C@H]2C)[C@@]35OO4)CC1` (stereo partly drawn) yielded an IC50 [1] of 0.5 µM and an IC50 [2] of 0.43 µM.
For `C[C@H]1[C@H](O)O[C@@H]2O[C@@]3(C)CC[C@H]4[C@H](C)CC[C@@H]1[C@@]24OO3`, the IC50 [1] was 0.22 µM and the IC50 [2] was greater than 0.7 µM.
In the case of `C[C@@H]1CC[C@H]2[C@@H](C)C(=O)O[C@@H]3O[C@@]4(C)CC[C@@H]1[C@]32OO4` [ARTEMISININ], the IC50 [1] is reported as 0.43 µM and the IC50 [2] is reported as 0.63 µM.
Compound `CC[C@]1(O)C[C@H]2CN(CCc3c([nH]c4ccccc34)[C@@](C(=O)OC)(c3cc4c(cc3OC)N(C=O)[C@H]3[C@@](O)(C(=O)OC)[C@H](OC(C)=O)[C@]5(CC)C=CCN6CC[C@]43[C@@H]65)C2)C1` [VINCRISTINE] has an IC50 [1] of 0.3 µM and an IC50 [2] of 0.27 µM.
